Data: ChEMBL document CHEMBL1158629, “Synthesis, in vitro and in vivo evaluation of [11C]MMTP: a potential PET ligand for mGluR1 receptors” (Bioorg Med Chem Lett, 2010)

Columns and labels:
Assay type in all cases: ADME, organism-based
[1] = Ratio of drug uptake in frontal cortex to cerebellum of baboon brain at 5 +/- 0.5 mCi, iv after 85 mins; details: papio hamadryas, in vivo
Summary of the method: (§1)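 Fasted baboons were immobilized with ketamine (10 mg/kg, i.m.) and maintained on 1.5~2.0 % isoflurane via endotracheal tube. Core temperature was held at 37°C on a heated water blanket during PET scanning.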

[2] = Ratio of drug uptake in hippocampus to cerebellum of baboon brain at 5 +/- 0.5 mCi, iv after 35 mins; details: papio hamadryas, in vivo; summary of the method: as §1
[3] = Ratio of drug uptake in putamen to cerebellum of baboon brain at 5 +/- 0.5 mCi, iv after 85 mins; details: papio hamadryas, in vivo; summary of the method: as §1
[4] = Ratio of drug uptake in caudate to cerebellum of baboon brain at 5 +/- 0.5 mCi, iv after 65 mins; details: papio hamadryas, in vivo, pooled result: one value given for 5 cell lines, strains, targets or settings; summary of the method: as §1
[5] = Metabolic stability in baboon brain assessed as compound remaining at 5 +/- 0.5 mCi, iv after 30 mins; details: papio hamadryas, in vivo, 0.5 h
[6] = Ratio of drug uptake in caudate to cerebellum of baboon brain at 5 +/- 0.5 mCi, iv after 85 mins; details: papio hamadryas, in vivo; summary of the method: as §1
[7] = Ratio of drug uptake in caudate to cerebellum of baboon brain at 5 +/- 0.5 mCi, iv after 35 mins; details: papio hamadryas, in vivo; summary of the method: as §1
[8] = Ratio of drug uptake in amygdala to cerebellum of baboon brain at 5 +/- 0.5 mCi, iv after 85 mins; details: papio hamadryas, in vivo; summary of the method: as §1
[9] = Ratio of drug uptake in amygdala to cerebellum of baboon brain at 5 +/- 0.5 mCi, iv after 35 mins; details: papio hamadryas, in vivo; summary of the method: as §1
[10] = Ratio of drug uptake in putamen to cerebellum of baboon brain at 5 +/- 0.5 mCi, iv after 35 mins; details: papio hamadryas, in vivo; summary of the method: as §1
[11] = Metabolic stability in baboon brain assessed as compound remaining at 5 +/- 0.5 mCi, iv after 90 mins; details: papio hamadryas, in vivo, 1.5 h
[12] = Ratio of drug uptake in hippocampus to cerebellum of baboon brain at 5 +/- 0.5 mCi, iv after 85 mins; details: papio hamadryas, in vivo; summary of the method: as §1
[13] = Ratio of drug uptake in frontal cortex to cerebellum of baboon brain at 5 +/- 0.5 mCi, iv after 35 mins; details: papio hamadryas, in vivo; summary of the method: as §1

`CN(C)c1ccnc2sc3c(=O)n(-c4ccc(O[11CH3])cc4)cnc3c12` showed a Ratio [1] of 1.6, a Ratio [2] of 2 and a Ratio [3] of 1.6. It also gave a Ratio [4] of 1.65, a Stability [5] of 45% and a Ratio [6] of 1.6. The Ratio [7] was 2, the Ratio [8] was 1.6 and the Ratio [9] was 2. It also gave a Ratio [10] of 2, a Stability [11] of 30% and a Ratio [12] of 1.6. The Ratio [13] was 2.
